Assay outcomes as filed in PubChem.
Sampled rows, rich in hits. Any-hit rate of the full collection: about 0.99%.
GC-A act – GC-A stimulated cGMP production enhancers – HEK293 GC-A cells, cGMP TR-FRET, EC30 ANP, primary screen. 0% at EC30 ANP, 100% saturating ANP. 370,000 tested, 0.14% active. activation, % at 10 µM. AID 1671463, 2021. Atrial natriuretic peptide receptor 1 (Homo sapiens), P16066; in the data active = activation above about 40%
Target sequence (P16066 whole entry, looked up): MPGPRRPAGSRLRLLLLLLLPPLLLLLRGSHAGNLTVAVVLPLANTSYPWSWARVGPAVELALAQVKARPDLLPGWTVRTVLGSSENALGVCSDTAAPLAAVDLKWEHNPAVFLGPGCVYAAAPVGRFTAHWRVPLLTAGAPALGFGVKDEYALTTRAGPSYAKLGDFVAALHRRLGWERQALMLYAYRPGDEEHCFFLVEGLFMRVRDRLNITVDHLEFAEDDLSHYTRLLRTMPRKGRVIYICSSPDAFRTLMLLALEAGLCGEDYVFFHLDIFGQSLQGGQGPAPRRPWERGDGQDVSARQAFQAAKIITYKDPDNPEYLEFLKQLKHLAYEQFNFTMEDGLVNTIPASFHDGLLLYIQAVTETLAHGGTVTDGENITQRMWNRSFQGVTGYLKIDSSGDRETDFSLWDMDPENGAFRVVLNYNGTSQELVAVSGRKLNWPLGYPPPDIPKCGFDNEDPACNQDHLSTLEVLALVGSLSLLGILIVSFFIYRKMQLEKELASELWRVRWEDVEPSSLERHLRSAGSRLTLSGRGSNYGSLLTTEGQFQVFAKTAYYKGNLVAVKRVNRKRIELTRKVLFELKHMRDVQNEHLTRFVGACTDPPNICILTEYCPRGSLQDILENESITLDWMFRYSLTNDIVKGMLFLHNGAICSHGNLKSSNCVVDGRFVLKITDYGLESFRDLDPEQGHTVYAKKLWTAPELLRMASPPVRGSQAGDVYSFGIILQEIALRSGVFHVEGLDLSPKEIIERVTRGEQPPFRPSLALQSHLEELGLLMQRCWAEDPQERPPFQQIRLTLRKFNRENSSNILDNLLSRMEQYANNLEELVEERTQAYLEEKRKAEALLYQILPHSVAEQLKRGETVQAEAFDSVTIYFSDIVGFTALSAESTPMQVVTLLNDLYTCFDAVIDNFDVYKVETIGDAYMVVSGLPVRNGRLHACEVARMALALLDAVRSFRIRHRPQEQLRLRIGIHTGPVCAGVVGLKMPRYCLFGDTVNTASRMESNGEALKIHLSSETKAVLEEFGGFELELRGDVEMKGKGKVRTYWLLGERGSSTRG
FN deposition inh – inhibitors of fibronectin matrix deposition, primary screen, AH1F cells, Alexa488-fibronectin fluorescence, plate reader. AH1F fibroblasts, overnight. inhibition, % at 12.6 µM. 350,000 tested, 0.086% active. AID 743247, 2014;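 active = mean inhibition across replicates of 30% or more, regardless of how many single replicates reach that level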;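 also: positive control wells lacked labelled fibronectin entirely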
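Material: AH1F fibroblasts assembling fluorescent fibronectin matrix; amount: 10000 AH1F cells/well; medium: DMEM, 2% serum; reagent: Alexa488-fibronectin, 24 nM final in well; dosing: single compound dose, delivered by pin transfer; incubation: 1 h adhesion, overnight exposure; detection: fluorescence after three HBSS washes, excitation 485 nm, emission 525 nm; measure: fibronectin deposition inhibition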
Casp6 inh – human caspase-6 inhibitors, primary screen, biochemical, VEID-R110 fluorescence, single point, set 2; 350,000 tested, 0.53% active; inhibition, % at 12.5 µM; AID 686996, 2013; P55212; purified caspase-6, Z-VEID-R110 cleavage fluorescence;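 active = mean inhibition across replicates at least about 35%, with every replicate also reaching that limit, limit read from the data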;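 also: 0% = median of neutral control wells and 100% = no fluorescence left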
GC-B act – human GC-B receptor activators, primary screen, HEK293 GC-B cells, cGMP TR-FRET, EC30 CNP | Atrial natriuretic peptide receptor 2 (Homo sapiens), P20594 | 0% at EC30 CNP, 100% saturating CNP | activation, % at 10 µM | 370,000 tested, 0.11% active;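 active = activation at 10 µM reaching about 35% in either raw or pattern-adjusted values, limit read from the data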
NSD2 inh – NSD2 histone methyltransferase inhibitors, primary screen, biochemical, AlphaScreen, single concentration, set 2; Histone-lysine N-methyltransferase NSD2 (Homo sapiens), O96028; 310,000 tested, 0.54% active; inhibition, % at 12.5 µM; NSD2 peptide methylation, 120 min; AID 743445, 2014; in the data active = inhibition above about 50%
CaV13 ICDI inh – Disruptors of the CACNA1D IQ motif to Ca2+-dependent inactivation inhibitor domain association, primary screening, Förster resonance energy transfer in intact living … | inhibition, % at 12.3 µM | 340,000 tested, 0.098% active | HEK cells, CFP/YFP FRET ICDI-IQ, plate reader, 10 min; percent FRET-ratio fall versus neutral wells;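 active = mean replicate inhibition of at least 30% and at least 1% of replicates passing that level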;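 also: 0% = median of the neutral control wells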
Alpha artifact – AlphaScreen signal interference with preloaded methylated product, dose response, artefact control for NSD2 inhibitor project, biochemical, cherry-picked samples | 1,500 tested, 9.4% active | AC35, µM (highest dose often 10 µM), inactives show at the top dose activity change, negative = signal loss | AlphaScreen artifact counterscreen, preloaded methylated H4 peptide | shares compounds with NSD2 inh; call rule not given here
Active calls of the source: *; / = not tested or not shown.

SMILES | GC-A act | FN deposition inh | Casp6 inh | GC-B act | NSD2 inh | CaV13 ICDI inh | Alpha artifact
CCCCOc1ccc(/C=C(\C(=O)O)c2ccc(S(=O)(=O)N3CCCC3)s2)cc1 | -2 | 7 | 9 | 2 | 3 | -6 | /
Cc1cccc2c(N=NC(=O)c3ccc(NS(=O)(=O)c4cccs4)cc3)c(O)[nH]c12 | 2 | -6 | 5 | 6 | 64* | -15 | -8%
Cc1nnc(N/N=C\c2ccc(-c3cccc(C(=O)O)c3)o2)n1N | -4 | -4 | 13 | 1 | 95* | -5 | 4%
Nc1nc(COC(=O)c2ccco2)nc(Nc2ccccc2)n1 | -4 | 0 | 1 | -1 | 53* | -4 | -3%
Oc1ccc(C2=Nn3c(nnc3-c3ccco3)SC2)cc1O | 3 | / | / | 1 | 62* | -5 | -23%
CCN(CC)CCCn1c(=S)[nH]c2ncccc2c1=O | -1 | 0 | / | 5 | 55* | -4 | -5%
COc1cccc(NC(=O)c2ccc3c(c2)OCO3)c1 | 1 | 3 | 1 | -6 | -2 | -4 | /
Cc1ccc(NC(=O)CCN2CCN(C/C=C/c3ccccc3)CC2)cc1C | -2 | -8 | / | -6 | 64* | -4 | -14%
Nc1cc(S(=O)(=O)O)cc2ccc(S(=O)(=O)O)cc12 | 2 | -5 | 57* | 2 | 102* | -16 | 0%
CC1CN(Cc2nc3c(c(=O)n(C)c(=O)n3C)n2CCCc2ccccc2)CC(C)O1 (stereo unspecified) | 2 | / | / | 2 | 109* | / | 0%
CCC(=O)N1[C@@H]2c3ccc(-c4ccccc4)c(=O)n3C[C@H]1[C@H](CO)[C@H]2C(=O)N1CCc2ccccc2C1 | / | / | 1 | / | / | / | /
O=C(/C=C/c1ccco1)Nc1scc(-c2ccccc2)c1C(=O)O | 4 | -5 | 44* | 2 | 103* | -5 | -7%
COc1cc(-c2coc3c(C(=O)NCc4ccc(OC)c(OC)c4)cccc23)ccc1O | 1 | 14 | 11 | 3 | 0 | -6 | /
CC1NC(=O)NC1CCCCCC(=O)Nc1ccc(F)c(Cl)c1 (stereo unspecified) | -5 | -9 | -6 | -1 | 103* | 7 | 3.8µM*
CCCCCCCC/C=C\CCCCCCCC(=O)O | 2 | -15 | 7 | 0 | / | -5 | /
C[C@@H](NC(=O)C[C@@H]1CC[C@H]2[C@@H](COC[C@H](O)CN2C(=O)Nc2ccccc2)O1)c1ccccc1 | / | -11 | -1 | / | / | / | /
O=C(O)c1cccc2c1C(=O)c1ccccc1C2=O | 1 | -10 | 0 | 0 | 4 | 9 | /
CC(=O)N1C2CCCCC2S[C@H]2CCCCC21 (stereo partly specified) | 1 | -6 | / | 5 | 57* | -4 | 2%
CCn1cnc2c1c(=O)n(CC(=O)O)c(=O)n2Cc1ccccc1 | 0 | -3 | -3 | 0 | 113* | -4 | -1%
COc1ccc(CCN=C(N)NS(=O)(=O)c2ccc(OC)cc2)cc1 | -3 | 3 | / | -7 | 0 | -19 | /
CCC(=O)Nc1ccc(F)c(Cl)c1 | -3 | / | / | 0 | / | -5 | /
O=C(CN1CCOCC1)Nc1ccc(Oc2ccccc2)cc1 | 5 | 12 | / | -1 | 53* | -3 | 0%
c1ccc(CCN2CN=C(Nc3nc4ccccc4s3)NC2)cc1 | 3 | -32 | 0 | -7 | 64* | 2 | -2%
c1coc(CNCCCN2CCOCC2)c1 | 1 | 2 | / | 4 | 56* | -3 | -4%
CCC(C)n1nnc2c(=O)oc3ccccc3c21 (stereo unspecified) | 3 | / | 1 | -1 | 0 | -7 | /
SMILES | GC-A act | FN deposition inh | Casp6 inh | GC-B act | NSD2 inh | CaV13 ICDI inh | Alpha artifact
O=C(C[C@@H]1C[C@H]2c3cc(NC(=O)Cc4ccncc4)ccc3O[C@H]2[C@@H](CO)O1)NCc1ccc2c(c1)OCO2 | / | / | 3 | / | / | / | /
CCN(CC)C(=O)c1cc([N+](=O)[O-])cc2c1-c1ccc([N+](=O)[O-])cc1C2=C(C#N)C#N | -3 | 3 | 2 | -7 | 87* | -2 | -15%
Cn1nnnc1SCC(=O)NCc1cccc(C(=O)O)c1 | 2 | -3 | / | 4 | 0 | -6 | /
O=C(C[C@H]1C[C@H]2c3cc(NC(=O)Nc4ccccc4F)ccc3O[C@H]2[C@@H](CO)O1)NCc1ccc2c(c1)OCO2 | / | / | 3 | / | / | / | /
COCC(=O)Nc1ccc2c(c1)C(=O)N(C)C[C@@H](OC)[C@H](C)CN(C(=O)c1cnccn1)[C@@H](C)CO2 | / | -7 | -1 | / | / | / | /
COc1ccc(NC(=O)N(C)C[C@@H]2Oc3c(NS(=O)(=O)c4ccc(Cl)cc4)cccc3C(=O)N([C@@H](C)CO)C[C@H]2C)cc1 | / | -13 | -1 | / | / | / | /
Cc1cccc(OCCn2c(=S)[nH]c3ccccc32)c1 | -1 | / | / | 0 | 113* | / | 4%
CN1C(=O)c2cc(NC(=O)Cc3cccs3)ccc2OC[C@H]2O[C@H](CC(=O)O)CC[C@@H]21 | / | -25 | -2 | / | / | / | /
ClN=C1C=CC=CC1=NCl | / | / | / | / | 108* | / | -3%
C[C@H]1CN([C@@H](C)CO)S(=O)(=O)c2ccc(-c3ccc(C(=O)N(C)C)cc3)cc2O[C@H]1CN(C)C(=O)C1CCC1 | / | 13 | 4 | / | / | / | /
COC(=O)C1=CO[C@@H](O[C@@H]2O[C@H](CO)[C@@H](O)[C@H](O)[C@H]2O)C2C1CC(O)O[C@H]2C (stereo partly specified) | 4 | 7 | 0 | -2 | / | -10 | /
N=C1/C(=C/c2coc3ccccc3c2=O)C(=O)N=C2SC(c3ccco3)=NN12 | / | / | / | / | 84* | / | -3%
CN(C)CCC(=O)N1C/C(=C/c2ccccc2)C(=O)/C(=C\c2ccccc2)C1 | 14 | 17 | -8 | -3 | 50* | -6 | -7%
Cc1ccc(-c2ccc3c(c2)O[C@@H](CN(C)S(C)(=O)=O)[C@@H](C)CN([C@@H](C)CO)S3(=O)=O)cc1 | / | 4 | -3 | / | / | / | /
CC1CN(Cc2c(O)ccc3c(=O)c(-c4ccccc4Cl)coc23)CC(C)O1 (stereo unspecified) | 5 | 2 | -1 | 11 | 61* | -20 | -1%
